The data set can be described thus: Metabolic stability in mouse microsomes assessed as decrease in parent compound level after 30 mins by LC/MS. It is filed as ADME, Microsome. As to conditions: read-out: Activity. The gist of the method:
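Compounds were incubated with mouse liver microsomes supplemented with UDP-glucuronosyltransferase, covering primary and secondary metabolism. Turnover was expressed as % of parent metabolized at 30 min.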

As for `CC(C)(O)[C@@H]1CNC[C@H]1Nc1nc(-c2cc(-c3cc[nH]n3)ccc2O)nc2ccccc12`, the metabolised at 0.5 h worked out at 22%.
For the compound `Oc1ccc(-c2cc[nH]n2)cc1-c1nc(N[C@H]2CCNC2)c2ccccc2n1`, the metabolised at 0.5 h was found to be 27%.
`Oc1ccccc1-c1nc(N[C@H]2CCNC2)c2ccccc2n1`: the metabolised at 0.5 h was determined as 25%.
Turning to `Oc1ccc(F)cc1-c1nc(N[C@H]2CCNC2)c2ccccc2n1`, the metabolised at 0.5 h amounted to 27%.
With `COc1cc2nc(-c3cc(F)ccc3O)nc(N[C@@H]3CNC[C@H]3C(C)(C)O)c2cc1OC` the figure was 23%; with `COCCOc1ccc2c(N[C@H]3CCNC3)nc(-c3cc(F)ccc3O)nc2c1`, 25%.

Values taken from ChEMBL document CHEMBL1649416, “Structure-based design of potent and selective 2-(quinazolin-2-yl)phenol inhibitors of checkpoint kinase 2” (J Med Chem, 2011).
